In brackets after ≈: the same amount, converted by molar mass. Activity calls are given as the source filed them. The rule behind the calls is not given here.
Test system: Mycobacterium tuberculosis
Assay: Antimicrobial activity against Mycobacterium tuberculosis H37Rv ATCC 27294 after 16 to 24 hrs by microplate alamar blue assay
Format: functional
Conditions: not given
Outline: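 M. tuberculosis H37Rv inoculum 2×10^5 cfu/mL (100 µL) added to twofold dilutions in Middlebrook 7H12 medium; final test range 128 µM to 0.5 µM from 12.8 mM DMSO stocks. Incubated 37 °C; day 7 Tween 80 plus Alamar Blue added, further 16-24 h at 37 °C. Fluorescence ex 530/em 590 nm; MIC = lowest concentration giving >90% fluorescence reduction versus replicate bacteria-only controls. Rifampin, isoniazid controls.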
For `CCCC(=O)OC1(C)c2ccccc2-c2c1c(-n1ccnc1)nc1ccc(Br)cc21` (stereo not given), the MIC was “inactive”. In the case of `CCCCCCCCC(=O)O/N=C1\c2ccccc2-c2c1c(N1CCN(c3ccccn3)CC1)nc1ccc(Br)cc21`, the MIC is reported as “inactive”. With `O=C(CCCCBr)O/N=C1\c2ccccc2-c2c1c(N1CCN(c3ccccn3)CC1)nc1ccc(Br)cc21` the MIC was 2.03 µg/mL (≈ 3.13 µM). `O=C(CNC(=O)OCC1c2ccccc2-c2ccccc21)O/N=C1\c2ccccc2-c2c1c(N1CCN(c3ccccn3)CC1)nc1ccc(Br)cc21` gave an MIC of 6 µg/mL (≈ 7.84 µM). Work on `CC1(O)c2ccccc2-c2c1c(-n1ccnc1)nc1ccc(Br)cc21` (stereo not given) yielded an MIC of 0.78 µg/mL (≈ 1.99 µM). In the case of `CCCCCCCCCCCC(=O)O/N=C1\c2ccccc2-c2c1c(N1CCN(c3ccccn3)CC1)nc1ccc(Br)cc21`, the MIC is reported as “inactive”. `O=C(/C=C/c1ccco1)O/N=C1\c2ccccc2-c2c1c(N1CCN(c3ccccn3)CC1)nc1ccc(Br)cc21` showed an MIC of 6 µg/mL (≈ 9.89 µM). With `CCCCCCCCCCCCCC(=O)O/N=C1\c2ccccc2-c2c1c(-n1ccnc1)nc1ccc(Br)cc21` the MIC was “inactive”.

Test system: not listed separately
Assay: Cytotoxicity against human U937 cells assessed as cell viability at 1.25 ug/ml after 72 hrs by MTT assay
Format: cell-based, U-937
Conditions: read-out: Activity
Outline: (§1)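 U937 human monocytic cells plated at 1 × 10^5 cells/mL and allowed to adhere for 1 h at 37 °C in 5% CO2. Non-adherent cells were washed off with RPMI 1640. Adherent cells were exposed to compound in triplicate, with medium alone as the live control and 3% Tween 20 as the dead control. MTT (5 mg/mL in PBS) was then added for 3 h at 37 °C. Formazan was dissolved in 0.4 M HCl/isopropanol and absorbance read at 600 nm. Results are expressed as % cell viability.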
`O=C(CCCCBr)O/N=C1\c2ccccc2-c2c1c(N1CCN(c3ccccn3)CC1)nc1ccc(Br)cc21` gave a viability at 72 h, 1.25 ug/ml of 99%. With `O=C(CNC(=O)OCC1c2ccccc2-c2ccccc21)O/N=C1\c2ccccc2-c2c1c(N1CCN(c3ccccn3)CC1)nc1ccc(Br)cc21` the viability at 72 h, 1.25 ug/ml was 68%. For `CC1(O)c2ccccc2-c2c1c(-n1ccnc1)nc1ccc(Br)cc21` (stereo not given), the viability at 72 h, 1.25 ug/ml was 93%. Work on `O=C(/C=C/c1ccco1)O/N=C1\c2ccccc2-c2c1c(N1CCN(c3ccccn3)CC1)nc1ccc(Br)cc21` yielded a viability at 72 h, 1.25 ug/ml of 100%.

Test system: not listed separately
Assay: Cytotoxicity against human U937 cells assessed as cell viability at 5 ug/ml after 72 hrs by MTT assay
Format: cell-based, U-937
Conditions: read-out: Activity
Outline: as §1
For `O=C(CCCCBr)O/N=C1\c2ccccc2-c2c1c(N1CCN(c3ccccn3)CC1)nc1ccc(Br)cc21`, the viability at 72 h, 5 ug/ml was 94%. Compound `CC1(O)c2ccccc2-c2c1c(-n1ccnc1)nc1ccc(Br)cc21` (stereo not given) has a viability at 72 h, 5 ug/ml of 64%.

Test system: not listed separately
Assay: Cytotoxicity against human U937 cells assessed as cell viability at 10 ug/ml after 72 hrs by MTT assay
Format: cell-based, U-937
Conditions: read-out: Activity
Outline: as §1
`O=C(CCCCBr)O/N=C1\c2ccccc2-c2c1c(N1CCN(c3ccccn3)CC1)nc1ccc(Br)cc21` gave a viability at 72 h, 10 ug/ml of 79%. Compound `O=C(CNC(=O)OCC1c2ccccc2-c2ccccc21)O/N=C1\c2ccccc2-c2c1c(N1CCN(c3ccccn3)CC1)nc1ccc(Br)cc21` has a viability at 72 h, 10 ug/ml of 73%. `CC1(O)c2ccccc2-c2c1c(-n1ccnc1)nc1ccc(Br)cc21` (stereo not given) showed a viability at 72 h, 10 ug/ml of 64%. Compound `O=C(/C=C/c1ccco1)O/N=C1\c2ccccc2-c2c1c(N1CCN(c3ccccn3)CC1)nc1ccc(Br)cc21` has a viability at 72 h, 10 ug/ml of 85%.

Test system: not listed separately
Assay: Cytotoxicity against human U937 cells assessed as cell viability at 20 ug/ml after 72 hrs by MTT assay
Format: cell-based, U-937
Conditions: read-out: Activity
Outline: as §1
For `O=C(CCCCBr)O/N=C1\c2ccccc2-c2c1c(N1CCN(c3ccccn3)CC1)nc1ccc(Br)cc21`, the viability at 72 h, 20 ug/ml was 80%. `CC1(O)c2ccccc2-c2c1c(-n1ccnc1)nc1ccc(Br)cc21` (stereo not given) gave a viability at 72 h, 20 ug/ml of 37%.

Test system: Serum
Assay: Stability of the compound in 80% human blood serum assessed as hydrolysis to 2-bromo-6-(1H-imidazol-1-yl)-7H-indeno[2,1-c]quinolin-7-one oxime at 1 mg after 24 hrs at 37 degC by LC-MS analysis
Format: ADME, cell-free
Parameters: scale not given: the % may be the effect or the level left
Conditions: not given
Outline: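 Enzymatic hydrolysis: 1 mg prodrug dissolved in 1 mL ethanol, then 200 µL preheated human blood serum diluted to 80% with 0.16 M phosphate buffer (pH 7.4) was added. Samples were kept at 37 °C (24 h) and centrifuged 10 min at 10,000 rpm. Remaining prodrug in the supernatant was monitored by TLC and LC-MS. t1/2 is the time to 50% hydrolysis.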
`O=C(CCCCBr)O/N=C1\c2ccccc2-c2c1c(N1CCN(c3ccccn3)CC1)nc1ccc(Br)cc21` showed an Activity of 10%. `O=C(CNC(=O)OCC1c2ccccc2-c2ccccc21)O/N=C1\c2ccccc2-c2c1c(N1CCN(c3ccccn3)CC1)nc1ccc(Br)cc21` showed an Activity of 29%. For `O=C(/C=C/c1ccco1)O/N=C1\c2ccccc2-c2c1c(N1CCN(c3ccccn3)CC1)nc1ccc(Br)cc21`, the Activity was “Not Active”.

Test system: not listed separately
Assay: Stability of the compound in 10% aqueous ammonia buffer at pH 8 assessed as hydrolysis to 2-bromo-6-(1H-imidazol-1-yl)-7H-indeno[2,1-c]quinolin-7-one oxime at 1 mg at 37 degC by LC-MS analysis
Format: physicochemical
Parameters: scale not given: the % may be the effect or the level left
Conditions: not given
Outline: (§2)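 Chemical hydrolysis: 1 mg prodrug dissolved in 1 mL of 10% aqueous ammonia in methanol (pH 8) and held in a thermostatted water bath at 37 °C, up to 24 h. Conversion to the parent oxime was followed by TLC and LC-MS. t1/2 is the time to 50% hydrolysis.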
Compound `O=C(CCCCBr)O/N=C1\c2ccccc2-c2c1c(N1CCN(c3ccccn3)CC1)nc1ccc(Br)cc21` has an Activity of 95%. Compound `O=C(CNC(=O)OCC1c2ccccc2-c2ccccc21)O/N=C1\c2ccccc2-c2c1c(N1CCN(c3ccccn3)CC1)nc1ccc(Br)cc21` has an Activity of 90%. `O=C(/C=C/c1ccco1)O/N=C1\c2ccccc2-c2c1c(N1CCN(c3ccccn3)CC1)nc1ccc(Br)cc21` gave an Activity of 95%.

Test system: not listed separately
Assay: Half life in 10% aqueous ammonia buffer at pH 8 assessed as hydrolysis to 2-bromo-6-(1H-imidazol-1-yl)-7H-indeno[2,1-c]quinolin-7-one oxime at 37 degC by LC-MS analysis
Format: physicochemical
Conditions: not given
Outline: as §2
For `O=C(CCCCBr)O/N=C1\c2ccccc2-c2c1c(N1CCN(c3ccccn3)CC1)nc1ccc(Br)cc21`, the half-life was 96 h. In the case of `O=C(CNC(=O)OCC1c2ccccc2-c2ccccc21)O/N=C1\c2ccccc2-c2c1c(N1CCN(c3ccccn3)CC1)nc1ccc(Br)cc21`, the half-life is reported as 36 h. Work on `O=C(/C=C/c1ccco1)O/N=C1\c2ccccc2-c2c1c(N1CCN(c3ccccn3)CC1)nc1ccc(Br)cc21` yielded a half-life of 96 h.

Test system: not listed separately
Assay: Octanol-water partition coefficient, log P of the compound at pH 7.4 at room temperature by UV spectrophotometric analysis
Format: physicochemical
Conditions: not given
Outline: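 Shake-flask method at room temperature: 1-octanol and phosphate buffer (pH 7.4) were pre-saturated by shaking for 24 h. Compound at 10^-4 M in equal volumes of both phases was shaken vigorously for 1 h, left to stand 15 min, then centrifuged 10 min at 10,000 rpm. UV absorbance of each phase was read at 280 nm against blanks, and P was taken as the octanol/water absorbance ratio.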
`O=C(CCCCBr)O/N=C1\c2ccccc2-c2c1c(N1CCN(c3ccccn3)CC1)nc1ccc(Br)cc21` showed a logD of 1.5. Work on `O=C(CNC(=O)OCC1c2ccccc2-c2ccccc21)O/N=C1\c2ccccc2-c2c1c(N1CCN(c3ccccn3)CC1)nc1ccc(Br)cc21` yielded a logD of 1.4. Compound `CC1(O)c2ccccc2-c2c1c(-n1ccnc1)nc1ccc(Br)cc21` (stereo not given) has a logD of 1.7. With `O=C(/C=C/c1ccco1)O/N=C1\c2ccccc2-c2c1c(N1CCN(c3ccccn3)CC1)nc1ccc(Br)cc21` the logD was 1.4.

Test system: not listed separately
Assay: Selectivity index, ratio CC50 for human U937 cells to MIC for Mycobacterium tuberculosis H37Rv ATCC 27294
Format: functional, U-937
Conditions: not given
With `O=C(CCCCBr)O/N=C1\c2ccccc2-c2c1c(N1CCN(c3ccccn3)CC1)nc1ccc(Br)cc21` the “Selectivity Index” value was greater than 20. For `CC1(O)c2ccccc2-c2c1c(-n1ccnc1)nc1ccc(Br)cc21` (stereo not given), the “Selectivity Index” value was 4.3.

From ChEMBL document CHEMBL1799922, “Synthesis and antimycobacterial activity of prodrugs of indeno[2,1-c]quinoline derivatives” (Eur J Med Chem, 2011)
